Usually inhibition stands for the relative decrease from the control value, in per cent. What is called IC50 is the concentration needed to halve the response being measured. Low values mean greater potency, high ones weaker potency.

36 compounds from ChEMBL document CHEMBL1955833, “Wnt inhibition correlates with human embryonic stem cell cardiomyogenesis: a structure-activity relationship study based on inhibitors for the Wnt response” (J Med Chem, 2012) can be followed below.

The structures appear in SMILES notation. Calls of active or inactive are those of the source. The rule behind the calls is not given here.

Data set [1] is described as follows: Inhibition of beta-catenin-dependent canonical Wnt3A pathway in human HEK293T cells at 1 uM by luciferase reporter gene assay. Particulars: HEK-293T. Type of data set: cell-based. In a few lines: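 HEK293T cells transiently co-transfected with Super(8x)TOPflash (TCF-firefly luciferase), TK-Renilla luciferase for normalization, and a Wnt3A-expressing vector to activate the pathway. Compounds tested at a single concentration of 1 μM, alongside untreated and DMSO vehicle controls. Firefly signal normalized to Renilla.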
(A reporter such as luciferase makes a cellular process visible.)

Data set [2] can be described thus: Inhibition of beta-catenin-dependent canonical Wnt3 pathway in human HEK293T cells by luciferase reporter gene assay. Format: cell-based. The note with it: HEK-293T.
Data set [3] relates to H9. Briefly: Cardiogenic activity in human H9 cells after 14 days by MYH6-mCherry reporter gene assay relative to 4-[(1R,2S,6R,7S)-3,5-dioxo-4-azatricyclo[5.2.1.0~2,6~]dec-8-en-4-yl]-N-quinolin-8-ylbenzamide. Format: functional. In a few lines:
(§1)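 hESC embryoid bodies grown to day 4, dissociated to single cells and plated in 384-well format with serial compound dilutions. At day 10 switched to serum-free medium with T3. At day 14 moved to PBS and imaged for red fluorescence. Total area and intensity of the MYH6-mCherry reporter were quantified per well and expressed as percent cardiogenesis, with the reference set to 100% at its maximum.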

Data set [4] has as its system HEK-293T. Briefly: Inhibition of human recombinant TGFbeta2-induced Smad signaling in HEK293T cells at 0.01 to 5 uM by luciferase reporter gene assay. Type of data set: cell-based. Summed up:
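HEK293T cells carrying a SMAD response element reporter were stimulated with human recombinant TGFβ2. Compounds were incubated at 0.01, 0.1, 1 and 5 μM. Percent inhibition of the SMAD response was calculated relative to DMSO vehicle controls.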

Data set [5] relates to H9. Briefly: Cardiogenic activity in human H9 cells at < 0.15 uM after 14 days by MYH6-mCherry reporter gene assay relative to 4-[(1R,2S,6R,7S)-3,5-dioxo-4-azatricyclo[5.2.1.0~2,6~]dec-8-en-4-yl]-N-quinolin-8-ylbenzamide. Type of data set: functional, cell-based. Summed up:
as §1

The subject of data set [6] is HEK-293T. Kind of data set: Cytotoxicity against human HEK293T cells at 0.2 to 20 uM after 24 hrs by alamar blue assay. Type of data set: cell-based. On the technique in general: The colour change of resazurin is a common sign of viable cells or microbes.

The compound `CCOc1ccccc1NC(=O)[C@H]1CC[C@H](N2C(=O)[C@@H]3[C@@H]4CC[C@@H](C4)[C@@H]3C2=O)CC1` came in with an inhibition in data set [1] of 78%. The same compound came in with an IC50 in data set [2] of 190 nM.

`O=C(Nc1cccc2ccccc12)c1ccc(N2C(=O)[C@@H]3[C@@H]4CC[C@@H](C4)[C@@H]3C2=O)cc1` displayed an inhibition in data set [1] of 41%. The IC50 in data set [2] came to 1590 nM. The Activity with H9 [3] was determined as 8%.

The compound `O=C1[C@@H]2[C@@H]3CC[C@@H](C3)[C@@H]2C(=O)N1[C@H]1CC[C@H](C(=O)Nc2ccncc2)CC1` came in with an inhibition in data set [1] of 84%. In data set [2], this compound returned an IC50 of 80 nM. In the data set on H9 [3], the Activity was 3%.

Compound `O=C(Nc1ccccc1O)c1ccc(N2C(=O)[C@@H]3[C@@H]4CC[C@@H](C4)[C@@H]3C2=O)cc1` returned an inhibition in data set [1] of 33%.

For the compound `O=C1[C@@H]2[C@@H]3CC[C@@H](C3)[C@@H]2C(=O)N1[C@H]1CC[C@H](C(=O)Nc2cccc3cccnc23)CC1`, the inhibition was 89% in data set [1] and < 20% in the data set with HEK-293T [4]. Further, the result in the data set on H9 [5] was Active. Half-maximal inhibition in data set [2] (IC50) required 4 nM. Besides, the Activity in the data set with H9 [3] turned out to be 145%.

As for `COC(=O)c1ccccc1NC(=O)[C@H]1CC[C@H](N2C(=O)[C@@H]3[C@@H]4CC[C@@H](C4)[C@@H]3C2=O)CC1`, the inhibition in data set [1] amounted to 86%. Besides, 67 nM corresponded to half-maximal inhibition in data set [2] (IC50). The Activity result was “Dose-dependent effect” in the data set with H9 [3] and 38% with H9 [3] (record 2).

In data set [1], `O=C1[C@@H]2[C@@H]3CC[C@@H](C3)[C@@H]2C(=O)N1[C@H]1CC[C@H](C(=O)Nc2cncc(O)c2)CC1` returned an inhibition of 86%. In addition, the IC50 in data set [2] was determined as 152 nM. The Activity entry in the data set with H9 [3] was “Dose-dependent effect”; in the data set on H9 [3] (record 2) it was 61%.

In data set [1], `O=C(Nc1cccc2cccnc12)c1ccc(N2C(=O)[C@@H]3[C@H](C2=O)[C@@H]2C=C[C@H]3CC2)cc1` displayed an inhibition of 83%. The compound also displayed an IC50 in data set [2] of 412 nM.

In data set [1], `O=C1c2ccccc2-c2cccc(NC(=O)[C@H]3CC[C@H](N4C(=O)[C@@H]5[C@@H]6CC[C@@H](C6)[C@@H]5C4=O)CC3)c21` registered an inhibition of 88%. The compound also had an IC50 in data set [2] of 194 nM. The Activity result in the data set with H9 [3] was “Dose-dependent effect”; with H9 [3] (record 2), 104%.

In turn, `O=C(Nc1cccc2cccnc12)c1ccc(N2C(=O)C3C(C2=O)[C@H]2CC[C@@H]3O2)cc1` (some centres undefined) registered an inhibition in data set [1] of 49%. Also, in data set [2], the IC50 was 605 nM. The compound also displayed an Activity in the data set on H9 [3] of 2%.

Compound `O=C1[C@@H]2[C@@H]3CC[C@@H](C3)[C@@H]2C(=O)N1[C@H]1CC[C@H](C(=O)Nc2cccc3ncccc23)CC1` displayed an inhibition in data set [1] of 68%. The compound also registered an IC50 in data set [2] of 604 nM.

With `CC1[C@H]2CC[C@@H]1[C@@H]1C(=O)N(c3ccc(C(=O)Nc4cccc5cccnc45)cc3)C(=O)[C@@H]12` (some centres undefined), in data set [1], the inhibition came to 76%. This compound also returned an IC50 in data set [2] of 1180 nM.

With `CC(=O)c1ccc(NC(=O)[C@H]2CC[C@H](N3C(=O)[C@@H]4[C@@H]5CC[C@@H](C5)[C@@H]4C3=O)CC2)cn1`, the inhibition in data set [1] was 56%; in the data set on HEK-293T [4], < 20%. This compound also displayed an IC50 in data set [2] of 590 nM. The compound also registered an Activity in the data set with H9 [3] of 3%.

In turn, `O=C(Nc1cccc2cccnc12)c1ccc(N2C(=O)[C@@H]3[C@@H]4CC[C@@H](C4)[C@@H]3C2=O)cc1` had an inhibition in data set [1] of 93%. Moreover, the IC50 in data set [2] was determined as 24 nM. The Activity entry in the data set with H9 [3] is “Dose-dependent effect”; with H9 [3] (record 2), 75%.

On to `O=C(Nc1cccc2cccnc12)c1ccc(N2C(=O)[C@@H]3[C@H]4CC[C@H](CC4)[C@@H]3C2=O)cc1`, for which the inhibition in data set [1] was determined as 87%. Also, the IC50 in data set [2] came to 314 nM. In the data set on H9 [3], this compound registered an Activity of 2%.

Turning to `O=C1[C@@H]2[C@@H]3CC[C@@H](C3)[C@@H]2C(=O)N1[C@H]1CC[C@H](C(=O)Nc2ccnc3ccccc23)CC1`, the inhibition in data set [1] stood at 90%. In data set [2], the concentration for half-maximal inhibition (IC50) was 109 nM.

With `O=C1[C@@H]2[C@@H]3CC[C@@H](C3)[C@@H]2C(=O)N1[C@H]1CC[C@H](C(=O)Nc2ccccn2)CC1`, the inhibition in data set [1] came out at 82%. The same compound had an IC50 in data set [2] of 109 nM. Also, the Activity in the data set on H9 [3] is 3%.

Turning to `O=C1[C@@H]2[C@@H]3CC[C@@H](C3)[C@@H]2C(=O)N1[C@H]1CC[C@H](C(=O)Nc2ccccc2O)CC1`, the inhibition in data set [1] came out at 76%. The compound also had an IC50 in data set [2] of 484 nM.

For `O=C(Nc1cccc2cccnc12)c1ccc(N2C(=O)[C@@H]3[C@@H]4CC[C@@H](C4)[C@@H]3C2=O)o1`, the inhibition in data set [1] turned out to be 0%.

In turn, `O=C1[C@@H]2[C@@H]3CC[C@@H](C3)[C@@H]2C(=O)N1[C@H]1CC[C@H](C(=O)Nc2nccc3ccccc23)CC1` registered an inhibition in data set [1] of 88%. In data set [2], this compound showed an IC50 of 95 nM. Besides, the results for the Activity result in the data set on H9 [3] and in the data set with H9 [3] (record 2) were “Dose-dependent effect” and 84%, respectively.

As to `COc1ccc(NC(=O)c2ccc(N3C(=O)[C@@H]4[C@@H]5CC[C@@H](C5)[C@@H]4C3=O)cc2)cc1`, in data set [1], the inhibition is 50%.

In data set [1], `O=C1[C@@H]2[C@@H]3CC[C@@H](C3)[C@@H]2C(=O)N1[C@H]1CC[C@H](C(=O)Nc2cccnc2Cl)CC1` displayed an inhibition of 13%. In data set [2], this compound gave an IC50 of 169 nM. Moreover, the Activity entry was “Dose-dependent effect” with H9 [3] and 56% in the data set on H9 [3] (record 2).

In the case of `O=C1[C@@H]2[C@@H]3CC[C@@H](C3)[C@@H]2C(=O)N1[C@H]1CC[C@@H](C(=O)Nc2cccc3cccnc23)CC1`, in data set [1], the inhibition stood at 90%. In data set [2], the IC50 came out at 57 nM. Moreover, the figures for the Activity entry in the data set with H9 [3] and in the data set with H9 [3] (record 2) were “Dose-dependent effect” and 65%, respectively.

Consider `O=C(Nc1cccc2cccnc12)c1cccc(N2C(=O)[C@@H]3[C@@H]4CC[C@@H](C4)[C@@H]3C2=O)c1`, for which the inhibition in data set [1] stood at 0%.

For the compound `CC(=O)c1ncccc1NC(=O)[C@H]1CC[C@H](N2C(=O)[C@@H]3[C@@H]4CC[C@@H](C4)[C@@H]3C2=O)CC1`, the inhibition was 79% in data set [1] and < 20% in the data set on HEK-293T [4]. Also, the result in the data set on H9 [5] was Active. Further, in data set [2], the IC50 is 7 nM. This compound had an Activity in the data set on H9 [3] of 145%.

As for `COc1ccccc1NC(=O)c1ccc(N2C(=O)[C@@H]3[C@@H]4CC[C@@H](C4)[C@@H]3C2=O)cc1`, the inhibition in data set [1] stood at 84%. The same compound showed an IC50 in data set [2] of 215 nM. In the data set with H9 [3], this compound registered an Activity of 8%.

Consider `O=C1[C@@H]2[C@@H]3CC[C@@H](C3)[C@@H]2C(=O)N1[C@H]1CC[C@H](C(=O)Nc2cccc3cnccc23)CC1`, for which the inhibition in data set [1] stood at 87%. This compound returned a half-inhibitory concentration (IC50) in data set [2] of 161 nM.

The compound `O=C1[C@@H]2[C@@H]3CC[C@@H](C3)[C@@H]2C(=O)N1c1ccc2c(c1)C(=O)N(c1cccc3cccnc13)C2=O` showed an inhibition in data set [1] of 15%.

In data set [1], `N#Cc1ccc(NC(=O)c2ccc(N3C(=O)[C@@H]4[C@@H]5CC[C@@H](C5)[C@@H]4C3=O)cc2)cc1` registered an inhibition of 70%. In data set [2], this compound yielded an IC50 of 317 nM. The Activity with H9 [3] was determined as 1%.

For the compound `O=C1[C@@H]2[C@@H]3CC[C@@H](C3)[C@@H]2C(=O)N1[C@H]1CC[C@H](C(=O)Nc2cncc3ccccc23)CC1`, in data set [1], the inhibition worked out at 89%. For the same compound, the midpoint of inhibition in data set [2], the IC50, lay at 55 nM. For the same compound, the results for the Activity entry in the data set on H9 [3] and in the data set with H9 [3] (record 2) were “Dose-dependent effect” and 119%, respectively.

Consider `CC(=O)c1ccccc1NC(=O)[C@H]1CC[C@@H](N2C(=O)[C@@H]3[C@@H]4CC[C@@H](C4)[C@@H]3C2=O)CC1`, for which the inhibition in data set [1] is 91%. The compound further returned an IC50 in data set [2] of 23 nM. The Activity entry was “Dose-dependent effect” with H9 [3] and 72% in the data set on H9 [3] (record 2).

Turning to `Cc1cc(/C=C/c2ccc3cc(N(C)C)ccc3[n+]2C)c(C)n1-c1ccccc1`, the Activity result in the data set on HEK-293T [6] was “Toxic”.

Consider `CC(=O)c1ccc(NC(=O)c2ccc(N3C(=O)[C@@H]4[C@@H]5CC[C@@H](C5)[C@@H]4C3=O)cc2)cc1`, for which, in data set [1], the inhibition amounted to 41%.

`O=C1[C@@H]2[C@@H]3CC[C@@H](C3)[C@@H]2C(=O)N1c1ccc(CNc2cccc3cccnc23)cc1` returned an inhibition in data set [1] of 45%.

For the compound `COc1cc(Br)ccc1NC(=O)[C@H]1CC[C@H](N2C(=O)[C@@H]3[C@@H]4CC[C@@H](C4)[C@@H]3C2=O)CC1`, the inhibition in data set [1] was 82%; with HEK-293T [4] it was < 20%. In addition, the IC50 in data set [2] worked out at 37 nM. Also, the Activity entry with H9 [3] is “Dose-dependent effect”; in the data set on H9 [3] (record 2), 20%.

Regarding `CN(C)c1ccc(NC(=O)c2ccc(N3C(=O)[C@@H]4[C@@H]5CC[C@@H](C5)[C@@H]4C3=O)cc2)cc1`, in data set [1], the inhibition came to 25%.
